Experiments:
Escherichia coli [1] = assay: Inhibition of biofilm formation in Escherichia coli K-12 ER2718 after 24 hrs by crystal violet staining-based assay; type: functional, organism-based; settings: K-12 ER2718, 24 h
In short: (§1)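 Compounds active in the 150 μM screen were taken into dose-response studies under static conditions with a crystal violet read-out. IC50 is the concentration that inhibits 50% of biofilm growth relative to an untreated control.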

Staphylococcus aureus [2] = assay: Inhibition of biofilm formation in methicillin-resistant Staphylococcus aureus BAA 44 after 24 hrs by crystal violet staining-based assay; type: functional, organism-based; settings: BAA 44, 24 h
In short: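 Static biofilm development in MRSA, read out by crystal violet staining against an untreated control. Initial screen at 150 μM. Inhibitors then went to dose-response, with IC50 taken as the concentration giving 50% inhibition of biofilm growth. Induction was judged at 50 μM: under 50% induction counted as "inducer", over 50% as "strong inducer".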

Staphylococcus aureus [3] = assay: Inhibition of biofilm formation in Staphylococcus aureus 29213 after 24 hrs by crystal violet staining-based assay; type: functional, organism-based; settings: Staphylococcus aureus, 29213, 24 h; in short: as §1
Escherichia coli [4] = assay: Reversal of N-(2-(4-(((3aR,8aR)-1,2,3,3a,8,8a-hexahydropyrrolo[2,3-b]indol-3a-yl)methyl)-1H-1,2,3-triazol-1-yl)ethyl)-4-hexylbenzamide-induced biofilm inhibition in Escherichia coli K-12 ER2718 at PC25 relative to control; type: functional; design: scale not given: the % may be the effect or the level left
In short: (§2)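 E. coli static crystal violet biofilm assay. The inducer was added at its PC25, PC50 or PC75 concentration together with the reference inhibitor at a fixed concentration. Reversal was taken as the reduction in the inhibitor's anti-biofilm activity.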

Escherichia coli [5] = assay: Reversal of N-(2-(4-(((3aR,8aR)-1,2,3,3a,8,8a-hexahydropyrrolo[2,3-b]indol-3a-yl)methyl)-1H-1,2,3-triazol-1-yl)ethyl)-4-hexylbenzamide-induced biofilm inhibition in Escherichia coli K-12 ER2718; type: functional, organism-based; in short: as §2
Staphylococcus aureus [6] = assay: Antimicrobial activity against methicillin-resistant Staphylococcus aureus BAA 44 assessed as effect on planktonic growth at IC50 after 2 to 24 hrs by colony count method; type: organism-based; settings: in vivo
Escherichia coli [7] = assay: Antimicrobial activity against Escherichia coli K-12 ER2718 assessed as effect on planktonic growth at PC75 after 2 to 24 hrs by colony count method; type: organism-based; settings: in vivo
Escherichia coli [8] = assay: Antimicrobial activity against Escherichia coli K-12 ER2718 assessed as effect on planktonic growth at PC50 in presence of N-(2-(4-(((3aR,8aR)-1,2,3,3a,8,8a-hexahydropyrrolo[2,3-b]indol-3a-yl)methyl)-1H-1,2,3-triazol-1-yl)ethyl)-4-hexylbenzamide; type: organism-based; settings: in vivo
Escherichia coli [9] = assay: Reversal of N-(2-(4-(((3aR,8aR)-1,2,3,3a,8,8a-hexahydropyrrolo[2,3-b]indol-3a-yl)methyl)-1H-1,2,3-triazol-1-yl)ethyl)-4-hexylbenzamide-induced biofilm inhibition in Escherichia coli K-12 ER2718 at PC50 relative to control; type: functional; design: scale not given: the % may be the effect or the level left; in short: as §2
Escherichia coli [10] = assay: Antimicrobial activity against Escherichia coli K-12 ER2718 assessed as effect on planktonic growth at PC50 after 2 to 24 hrs by colony count method; type: organism-based; settings: in vivo
Escherichia coli [11] = assay: Antimicrobial activity against Escherichia coli K-12 ER2718 assessed as effect on planktonic growth at PC75 after 2 to 24 hrs; type: organism-based; settings: in vivo
Escherichia coli [12] = assay: Antimicrobial activity against Escherichia coli K-12 ER2718 assessed as effect on planktonic growth at PC50 after 2 to 24 hrs; type: organism-based
Escherichia coli [13] = assay: Antimicrobial activity against Escherichia coli K-12 ER2718 assessed as effect on planktonic growth at PC75 in presence of N-(2-(4-(((3aR,8aR)-1,2,3,3a,8,8a-hexahydropyrrolo[2,3-b]indol-3a-yl)methyl)-1H-1,2,3-triazol-1-yl)ethyl)-4-hexylbenzamide; type: organism-based; settings: in vivo
Escherichia coli [14] = assay: Antimicrobial activity against Escherichia coli K-12 ER2718 assessed as effect on planktonic growth at IC50 after 2 to 24 hrs; type: organism-based
Acinetobacter baumannii [15] = assay: Antimicrobial activity against Acinetobacter baumannii 19606 assessed as effect on planktonic growth at IC50 after 2 to 24 hrs; design: species or system ATCC 19606
Escherichia coli [16] = assay: Induction of biofilm formation in Escherichia coli K-12 ER2718 assessed as concentration required for 75% promotion of biofilm formation after 24 hrs by crystal violet staining-based assay; type: functional
In short: (§3)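 For strong inducers of E. coli biofilm, dose-response curves were run in the static crystal violet assay. PC25, PC50 and PC75 are the concentrations promoting biofilm formation by 25%, 50% and 75%.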

Escherichia coli [17] = assay: Reversal of N-(2-(4-(((3aR,8aR)-1,2,3,3a,8,8a-hexahydropyrrolo[2,3-b]indol-3a-yl)methyl)-1H-1,2,3-triazol-1-yl)ethyl)-4-hexylbenzamide-induced biofilm inhibition in Escherichia coli K-12 ER2718 at PC75 relative to control; type: functional; design: scale not given: the % may be the effect or the level left; in short: as §2
Escherichia coli [18] = assay: Induction of biofilm formation in Escherichia coli K-12 ER2718 assessed as concentration required for 25% promotion of biofilm formation after 24 hrs by crystal violet staining-based assay; type: functional; in short: as §3
Staphylococcus aureus [19] = assay: Antimicrobial activity against methicillin-resistant Staphylococcus aureus BAA 44 assessed as effect on planktonic growth at IC50 after 2 to 24 hrs; type: organism-based; settings: in vivo
Escherichia coli [20] = assay: Induction of biofilm formation in Escherichia coli K-12 ER2718 at 50 uM after 24 hrs by crystal violet staining-based assay relative to control; type: functional
In short: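 Static biofilm assay with compounds at 50 μM and crystal violet read-out, relative to an untreated control. Compounds increasing biofilm by less than 50% were called inducers, and by more than 50% strong inducers.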

Escherichia coli [21] = assay: Induction of biofilm formation in Escherichia coli K-12 ER2718 assessed as concentration required for 50% promotion of biofilm formation after 24 hrs by crystal violet staining-based assay; type: functional; in short: as §3
Acinetobacter baumannii [22] = assay: Inhibition of biofilm formation in Acinetobacter baumannii 19606 at 150 uM after 24 hrs by crystal violet staining-based assay relative to control; type: functional; settings: ATCC 19606 = CIP 70.34 = JCM 6841, 24 h
Escherichia coli [23] = assay: Antimicrobial activity against Escherichia coli K-12 ER2718 assessed as effect on planktonic growth at PC25 after 2 to 24 hrs; type: organism-based
Acinetobacter baumannii [24] = assay: Antimicrobial activity against Acinetobacter baumannii 19606 assessed as effect on planktonic growth at IC50 after 2 to 24 hrs by colony count method; design: species or system ATCC 19606
Escherichia coli [25] = assay: Antimicrobial activity against Escherichia coli K-12 ER2718 assessed as effect on planktonic growth at PC25 in presence of N-(2-(4-(((3aR,8aR)-1,2,3,3a,8,8a-hexahydropyrrolo[2,3-b]indol-3a-yl)methyl)-1H-1,2,3-triazol-1-yl)ethyl)-4-hexylbenzamide; type: organism-based
Escherichia coli [26] = assay: Antimicrobial activity against Escherichia coli K-12 ER2718 assessed as effect on planktonic growth at PC25 after 2 to 24 hrs by colony count method; type: organism-based
Escherichia coli [27] = assay: Antimicrobial activity against Escherichia coli K-12 ER2718 assessed as effect on planktonic growth at 50 uM after 2 to 24 hrs; type: organism-based
In short: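 Growth curve analysis of planktonic bacteria with each biofilm inducer at 50 μM, used to assess toxicity.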

Escherichia coli [28] = assay: Antimicrobial activity against Escherichia coli K-12 ER2718 assessed as effect on planktonic growth at IC50 after 2 to 24 hrs by colony count method; type: organism-based
Staphylococcus aureus [29] = assay: Antimicrobial activity against Staphylococcus aureus 29213 assessed as effect on planktonic growth at IC50 after 2 to 24 hrs by colony count method; type: organism-based; settings: in vivo
Staphylococcus aureus [30] = assay: Antimicrobial activity against Staphylococcus aureus 29213 assessed as effect on planktonic growth at IC50 after 2 to 24 hrs; type: organism-based; settings: in vivo

Question: How did the IC50 (Escherichia coli [1]) turn out when CCCCCCc1ccc(C(=O)NCCn2cc(C[C@@]34CCN[C@@H]3Nc3ccccc34)nn2)cc1 was run?
Answer: 100 µM

Question: What about the IC50 (Staphylococcus aureus [2]) of the same compound?
Answer: 3.4 µM

Question: And the IC50 (Staphylococcus aureus [3])?
Answer: 12.5 µM

Question: CCCCCCc1ccc(C(=O)NCCn2cc(Cc3c[nH]c4ccccc34)nn2)cc1 was tested. Which Activity (Escherichia coli [4]) did it give?
Answer: 7.7%

Question: And the Activity (Escherichia coli [5])?
Answer: Dose-dependent effect

Question: What about the Activity (Staphylococcus aureus [6]) of the same compound?
Answer: Non-toxic

Question: What about the Activity (Escherichia coli [7]) of the same compound?
Answer: Non-toxic

Question: And the Activity (Escherichia coli [8])?
Answer: Non-toxic

Question: And the Activity (Escherichia coli [9])?
Answer: 47%

Question: What about the Activity (Escherichia coli [10]) of the same compound?
Answer: Non-toxic

Question: What about the Activity (Escherichia coli [11]) of the same compound?
Answer: Non-toxic

Question: And the Activity (Escherichia coli [12])?
Answer: Non-toxic

Question: What about the Activity (Escherichia coli [13]) of the same compound?
Answer: Non-toxic

Question: What about the Activity (Escherichia coli [14]) of the same compound?
Answer: Non-toxic

Question: What about the Activity (Acinetobacter baumannii [15]) of the same compound?
Answer: Non-toxic

Question: And the Activity (Escherichia coli [16])?
Answer: 160.7 µM

Question: What about the Activity (Escherichia coli [17]) of the same compound?
Answer: 87%

Question: What about the Activity (Escherichia coli [18]) of the same compound?
Answer: 47.8 µM

Question: What about the Activity (Staphylococcus aureus [19]) of the same compound?
Answer: Non-toxic

Question: What about the IC50 (Staphylococcus aureus [2]) of the same compound?
Answer: 313 µM

Question: And the Activity (Escherichia coli [20])?
Answer: >50%

Question: And the Activity (Escherichia coli [21])?
Answer: 82.6 µM

Question: What about the inhibition at 150 µM (Acinetobacter baumannii [22]) of the same compound?
Answer: 25%

Question: And the Activity (Escherichia coli [23])?
Answer: Non-toxic

Question: What about the Activity (Acinetobacter baumannii [24]) of the same compound?
Answer: Non-toxic

Question: And the Activity (Escherichia coli [25])?
Answer: Non-toxic

Question: What about the Activity (Escherichia coli [26]) of the same compound?
Answer: Non-toxic

Question: What about the IC50 (Staphylococcus aureus [3]) of the same compound?
Answer: 174 µM

Question: What about the Activity (Escherichia coli [27]) of the same compound?
Answer: Non-toxic

Question: And the Activity (Escherichia coli [28])?
Answer: Non-toxic

Question: What about the Activity (Staphylococcus aureus [29]) of the same compound?
Answer: Non-toxic

Question: And the Activity (Staphylococcus aureus [30])?
Answer: Non-toxic
